Measured values collected from several papers.
Each line is one published result; the experiments were not run side by side.
Target: Serine/threonine-protein kinase SIK2 (SIK2, Homo sapiens, UniProt Q9H0K1)

COc1cnc(Nc2cccc(S(N)(=O)=O)c2)nc1N1CCN(c2ccccc2)C(=O)C1 gave a remaining binding of 92% (binding, competition with immobilised ligand; 1 µM).
With F[C@@H]1CCN(c2nccc(-c3cnn4ncccc34)n2)C1 the remaining binding was 100% (binding; 1 µM).
The remaining binding of N#Cc1ccc(Nc2ccc3[nH]c(=O)[nH]c3c2)c(Cl)c1 is reported as 100% (cell-free assay, competition with immobilised ligand; 1 µM).
The remaining binding of N[C@@H]1CCN(c2nccc(-c3cnn4ncccc34)n2)C1 is reported as 100% (binding; 1 µM).
For CC(C)CC(=O)N1CCc2nc(-c3ccc(Br)cc3)nc(N(C)Cc3ccccc3)c2C1, the remaining binding was 100% (cell-free assay, competition with immobilised ligand; 0.1 µM).
For CNC(=O)[C@@H]1CC[C@@H](n2c(-c3ccc4cnccc4c3)nc3ccc(C(=O)NCc4cccc(C(N)=O)c4)cc32)C1, the remaining binding was 97% (binding, competition with immobilised ligand; 1 µM).
C[C@@H](c1ccc(-n2cnc3c(N)ncnc32)cc1)N1CCc2nn(C)c(Cc3ccccc3)c2C1=O gave a remaining binding of 73% (binding, competition with immobilised ligand; 0.1 µM).
With c1ccc(N2CCN(Cc3nc4ccccc4[nH]3)CC2)nc1 the remaining binding was 100% (binding, competition with immobilised ligand; 1 µM).
The remaining binding of O=C(NCCCN1CCOCC1)c1ccc(Nc2ncc(Cl)c(-c3ccc(Cl)s3)n2)cc1 is reported as 37% (binding, competition with immobilised ligand; 1 µM).
For FC(F)(F)Oc1cccc(-c2cnc3ccc(-c4ccncc4)nn23)c1, the remaining binding was 52% (binding, competition with immobilised ligand; 5 µM).
Cc1cnn2ncc(-c3ccnc(N(C)C)n3)c2c1 has a remaining binding of 100% (binding; 1 µM).
COCCOc1nc(-c2ccc(Cl)nc2)nc2c1CN(C(=O)c1ncn3ccccc13)CC2 has a remaining binding of 100% (cell-free assay, competition with immobilised ligand; 0.1 µM).
For CC1CCCN1c1nccc(-c2cnn3ncccc23)n1 (stereo not shown), the remaining binding was 90% (binding; 1 µM).
The remaining binding of CC(=O)Nc1c(C(C)=O)c(=O)n(C)c2nc(-c3ccc(Cl)cc3Cl)c(-c3ccc(Cl)cc3)cc12 is reported as 100% (cell-free assay, competition with immobilised ligand; 1 µM).
O=C(NCCCN1CCOCC1)c1ccc(Nc2nccc(-c3cc4ccccc4s3)n2)cc1 has a remaining binding of 51% (binding, competition with immobilised ligand; 1 µM).
For CN(CCCC(F)(F)F)c1nccc(-c2cnn3ncccc23)n1, the remaining binding was 99% (binding; 1 µM).
CCC(=N\O)/C(C)=C/c1ccc(F)cc1 has a remaining binding of 100% (cell-free assay, competition with immobilised ligand; 1 µM).
CN(c1nccc(-c2cnn3ncccc23)n1)C1CC1 has a remaining binding of 100% (binding; 1 µM).
With Cc1cnc(Nc2ccc(C(=O)N3CCC(N4CCCC4)CC3)cc2)nc1-c1cc2ccccc2s1 the remaining binding was 16% (binding, competition with immobilised ligand; 1 µM).
For O=C(NCC1CCOCC1)c1n[nH]cc1NC(=O)c1c(F)cccc1F, the remaining binding was 83% (binding, competition with immobilised ligand; 1 µM).
COc1ccnn2ncc(-c3ccnc(N(C)C)n3)c12 has a remaining binding of 92% (binding; 1 µM).
c1cncc(-c2cccc(Nc3nccc(NC4CCCCC4)n3)c2)c1 has a remaining binding of 73% (binding, competition with immobilised ligand; 10 µM).
